Screens deposited in PubChem by Johns Hopkins Ion Channel Center.
TRPC4 PAM: positive allosteric modulators of TRPC4, primary screen, cell-based, mouse TRPC4beta, HEK293 mu-opioid, Fluo-4 calcium. B-score at 10 µM. DAMGO EC20, Fluo-4 Ca2+ flux; active compounds read high. AID 2227, 2009. Short transient receptor potential channel 4 (Mus musculus), Q9QUQ5. hit rate 0.42% among 310,000;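 active = B-score of calcium response area above 5 SD of library B-scores, with initial fluorescence ratio within 5 SD of library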
Target sequence (Q9QUQ5 whole entry, looked up): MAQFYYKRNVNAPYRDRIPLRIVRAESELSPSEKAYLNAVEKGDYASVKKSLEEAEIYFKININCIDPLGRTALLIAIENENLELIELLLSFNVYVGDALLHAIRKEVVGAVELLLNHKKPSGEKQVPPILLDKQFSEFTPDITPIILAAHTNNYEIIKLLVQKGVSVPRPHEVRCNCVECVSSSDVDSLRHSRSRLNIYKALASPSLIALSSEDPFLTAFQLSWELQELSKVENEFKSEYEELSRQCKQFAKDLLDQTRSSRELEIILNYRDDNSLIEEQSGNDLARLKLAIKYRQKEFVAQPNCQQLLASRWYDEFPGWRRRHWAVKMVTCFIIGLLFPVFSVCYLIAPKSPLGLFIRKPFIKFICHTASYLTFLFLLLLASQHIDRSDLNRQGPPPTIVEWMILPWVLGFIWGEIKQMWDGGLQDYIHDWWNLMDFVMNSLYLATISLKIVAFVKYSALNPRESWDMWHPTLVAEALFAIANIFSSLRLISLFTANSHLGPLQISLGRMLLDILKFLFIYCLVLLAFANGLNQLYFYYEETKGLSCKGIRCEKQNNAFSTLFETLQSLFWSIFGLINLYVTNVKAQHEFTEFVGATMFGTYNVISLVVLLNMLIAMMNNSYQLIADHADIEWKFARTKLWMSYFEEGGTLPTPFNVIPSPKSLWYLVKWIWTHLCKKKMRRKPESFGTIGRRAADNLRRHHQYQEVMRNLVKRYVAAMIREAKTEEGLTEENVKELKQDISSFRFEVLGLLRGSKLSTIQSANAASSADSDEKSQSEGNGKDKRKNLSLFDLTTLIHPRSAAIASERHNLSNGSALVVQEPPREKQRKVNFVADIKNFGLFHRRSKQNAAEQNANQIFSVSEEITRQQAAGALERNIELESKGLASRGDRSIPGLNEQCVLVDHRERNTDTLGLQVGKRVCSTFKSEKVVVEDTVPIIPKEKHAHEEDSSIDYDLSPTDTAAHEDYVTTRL
TRPC6 inhibitor: mouse TRPC6 channel inhibitors, primary screen, cell-based, HEK293, membrane potential dye | Short transient receptor potential channel 6 (Mus musculus), Q61143 | ACh-evoked depolarization; active compounds read low | B-score at 10 µM | hit rate 1.1% among 310,000;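 active = B-score under library mean minus 3 SD, initial fluorescence not abnormally high, positive integrated signal ratio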;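 also: B-score derived from integrated fluorescence ratio over the kinetic read; more negative B-score means stronger inhibition of depolarization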
TRPC4 agonist: activators of mouse TRPC4 channel, primary screen, Fluo4 calcium, HEK293 TRPC4beta/mu-opioid cells; Fluo4 calcium fluorescence; active compounds read high; B-score at 10 µM; hit rate 0.49% among 310,000; AID 2237, 2010;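 active = B-score above 5 SD of library B-scores, and initial fluorescence ratio not above library mean plus 5 SD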;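 also: positive B-score marks a calcium rise read as TRPC4 activation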
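system = HEK293 cells stably co-expressing mouse TRPC4beta and mu-opioid receptor | schedule = Fluo4 dye loading 45 min at room temperature, 110 s recording | measure = B-scored integrated calcium fluorescence ratio | signal = Fluo4 calcium-sensitive dye fluorescence, kinetic, 1 Hz baseline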
TRPC6 act: mouse TRPC6 channel activators, primary screen, cell-based, HEK293, membrane potential dye; hit rate 0.13% among 310,000; B-score at 10 µM; HEK293-TRPC6 membrane potential dye fluorescence; active compounds read high; AID 2550, 2010; Short transient receptor potential channel 6 (Mus musculus), Q61143;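 active = B-score of the integrated fluorescence ratio above library mean plus 3 SD, and starting fluorescence ratio within library mean plus 5 SD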;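 also: higher score means more depolarization so channel activation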
TRPC4 inh: inhibitors of mouse TRPC4 channel, primary screen, Fluo4 calcium, HEK293 TRPC4beta/mu-opioid cells | Short transient receptor potential channel 4 (Mus musculus), Q9QUQ5 | DAMGO-evoked Fluo4 calcium flux; active compounds read low | B-score at 10 µM | hit rate 0.39% among 300,000 | AID 2247, 2010;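 active = B-score over 3 SD under the library average, no early fluorescence shift, positive overall ratio signal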
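test system = HEK293 cells with stable TRPC4beta plus mu-opioid receptor expression | detection = Fluo4 Ca2+ flux fluorescence | read-out = integrated fluorescence ratio relative to baseline, converted to per-well B score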
Hits are given with their value; – = inactive. Only some compounds are listed: those with a hit (about 2.3% of all), similar ones and a draw of the others.

SMILES	TRPC4 PAM	TRPC6 inhibitor	TRPC4 agonist	TRPC6 act	TRPC4 inh
CCN(c1nc(N)c(C(=O)N=C(N)N)nc1Cl)C(C)C	–	–	100	–	–
Cc1oc(-c2ccoc2)nc1CN(Cc1ccccc1)CC1CC1	–	–	–	–	-9
OC(CNCC1CCCO1)Cn1c2ccc(Cl)cc2c2cc(Cl)ccc21 (stereo not drawn)	–	–	–	–	–
COc1ccc(C(=O)N2CCc3ccc(NC(=O)c4ccccn4)cc3C2)cc1F	–	–	–	–	–
CCOc1ccc(S(=O)(=O)N(C)c2ccc(OCC(=O)N3c4ccc(C)cc4C4CN(C)CCC43)cc2)cc1 (stereo not drawn)	–	–	–	–	–
O=C(O)c1ccc[n+](Cc2ccc([N+](=O)[O-])cc2)c1	–	–	–	–	–
CCOC(=O)c1cc2c(=O)n3ccccc3nc2n(C(C)C)c1=NC(=O)c1c(-c2ccccc2Cl)noc1C	–	–	–	–	-8
CC1CC(C)CN(CCCNC(=O)CCC(=O)N2CCOc3ccccc32)C1 (stereo not drawn)	–	–	73	–	–
COc1cc(OC)c(OC)cc1CN1CCN(Cc2ccc(SC)cc2)CC1	–	–	43	–	–
N#CC1=C(N)C(C#N)(C#N)C(c2cccnc2)C2CC(c3ccccc3)CC=C12 (stereo not drawn)	36	–	–	–	–
O=C(N1CCCCCC1)N1CCN(S(=O)(=O)c2cccc([N+](=O)[O-])c2)CC1	–	–	–	–	–
Cc1cc(C)nc(SCc2nnc(SCC(N)=O)o2)n1	–	–	–	–	–
O=C(CNC(=O)COc1ccccc1)NCc1ccccc1F	–	–	–	–	–
O=[N+]([O-])c1ccc(C[n+]2cccc(O)c2)cc1	–	–	168	–	–
O=C1COc2ccc(C(=O)COC(=O)/C=C/c3ccc(Br)o3)cc2N1	–	–	–	–	–
COc1ccc(C(Nc2ccccn2)c2c(NC(=O)c3ccco3)sc(C)c2C)cc1OC (stereo not drawn)	–	–	–	–	-6
CCCn1c(=O)c2ccccc2n2c(SCCOc3ccc(C)cc3)nnc12	–	–	–	–	-6
Cc1ccc(N2C(=O)CC(Sc3nc(C)cc(C)n3)C2=O)cc1 (stereo not drawn)	–	–	–	–	–
CCOc1ccc(CN(C)c2nc(-c3cccnc3)nc3ccccc23)cc1OC	–	–	–	–	–
O=C(c1ccccc1)C1CCN(C(=O)c2ccco2)CC1	–	–	–	–	–
C/C(N)=C(/C#N)C(=O)COC(=O)CC1CCCC1	–	–	–	–	–
CCN1CCN(c2ccc(S(=O)(=O)N3CCCCC3)cc2NC(=O)c2cccc(OC(F)F)c2)CC1	19	–	–	–	–
CC(C)(C)c1ccc(C2=CSC3=NCCN23)cc1	–	–	–	–	–
COC(=O)NCC(c1ccc2c(c1)OCO2)N1CCN(c2ccc(OC)cc2)CC1 (stereo not drawn)	–	–	67	–	–
C/C=C(\C)CN1CCC(n2nccc2NC(=O)CCc2ccccc2)CC1	–	–	46	–	-6
SMILES	TRPC4 PAM	TRPC6 inhibitor	TRPC4 agonist	TRPC6 act	TRPC4 inh
CC(=O)c1ccc(N2CCN(C(=O)CCCn3c(=O)[nH]c4ccccc4c3=O)CC2)cc1	–	–	–	–	–
Cc1cc(NCCO)c2ccccc2n1	–	–	–	–	–
CC(=O)Oc1ccc(-c2cc3ccc(OC(C)=O)cc3oc2=O)cc1	–	–	–	–	–
CC(C)(C)c1cc(C(=O)CCN2CCOCC2)cc(C(C)(C)C)c1O	11	–	–	–	–
COc1ccccc1-c1nnc(SCC(=O)Nc2ccc(S(N)(=O)=O)cc2)n1C	–	–	–	–	–
COc1ccc(-n2cc(CNCCc3ncc(C)[nH]3)c(-c3ccccc3Cl)n2)cc1	–	–	148	–	–
Cc1ccc(S(=O)(=O)CCC(=O)OCC(=O)N2c3ccccc3NC(=O)C2(C)C)cc1	–	–	–	–	–
CN(Cc1ccccc1)Cc1nc2c(c(=O)n(C)c(=O)n2C)n1CCCc1ccccc1	37	–	–	–	–
O=C(CCNC(=O)c1ccc(Cl)cc1)Nc1ccccc1N1CCCCC1	–	–	–	–	-5
Cc1cccc(CN2C[C@]34CC[C@@H](C[C@@H]3S2(=O)=O)O4)c1	–	–	–	–	–
Cc1cc(C)c(OCCOCCN2CCN(C)CC2)c(Cl)c1	–	–	–	–	–
S=C(Nc1ccccc1)Nc1cc(Cl)ccc1Oc1ccccc1	–	–	–	–	-6
COc1ccc(NC(=O)CSCC(=O)OCc2cccc(OC)c2OC)cc1	–	–	–	–	–
Cc1cccc(NC(=O)NC2CCCc3ccccc32)c1 (stereo not drawn)	–	–	–	–	–
O=C(Nc1ccc(N2CCCC2)c(Cl)c1)c1ccc([N+](=O)[O-])cc1	–	–	–	–	–
Cc1ccc(NC(=S)N(CCCN2CCOCC2)Cc2cccnc2)cc1C	–	–	–	–	–
C=CCNC(=O)c1ccc([N+](=O)[O-])c(Cl)c1	–	–	–	–	–
CCN1CC2=C(OC(N)=C(C#N)C2c2cccs2)/C(=C/c2cccs2)C1 (stereo not drawn)	12	–	–	–	–
CN1CCC(CNC(=O)Nc2ccccc2)(c2ccccc2)CC1	–	–	172	–	–
Cc1ccc(N2C(=O)c3cccc4cccc(c34)C2=O)cc1	–	–	–	–	–
CCc1ccc(NC(=S)NC2CC3CCCC(C2)N3Cc2ccccc2)cc1 (stereo not drawn)	–	–	51	–	–
CCOC(=O)c1sc2nc(N3CCOCC3)c3c(c2c1N)CCN(C)C3	–	-7	–	–	–
CCN1CCCC1CNC(=O)c1csc2c1CCCC2 (stereo not drawn)	–	–	79	–	–
CCOC(=O)c1c(N)sc2c1CCCC2	–	–	–	–	–
Cc1ccc(S(=O)(=O)N(CC(=O)N2CCOCC2)c2ccccc2F)cc1	–	–	–	–	–
SMILES	TRPC4 PAM	TRPC6 inhibitor	TRPC4 agonist	TRPC6 act	TRPC4 inh
CCCCNc1nc(=S)[nH]c2cc(OC)c(OC)cc12	–	–	–	–	-8
COc1ccccc1N1CCN(C2CCCN(C(=O)c3oc(C)cc3C)C2)CC1 (stereo not drawn)	–	–	54	–	–
O=C(NC1CCCC1)C(=O)N(Cc1cccnc1)C(C(=O)NCC1CCCO1)c1ccco1 (stereo not drawn)	–	–	–	–	–
Cc1cc(C)nc(NC(N)=NC2CCCCC2)n1	–	–	–	–	-9
O=C(c1ccc2c(c1)OCO2)C1CCCN(Cc2cc(F)ccc2-n2cccn2)C1 (stereo not drawn)	–	–	–	–	-5
CCN(CC)CCn1c2c(c(SCC(=O)Nc3nccs3)nc1=O)CCCC2	–	–	–	–	–
